This passage reports IC50, ED50 and Activity results from ChEMBL document CHEMBL1141383, “Polycationic sulfonamides for the sequestration of endotoxin” (J Med Chem, 2007).

One test relates to HEK293. The test can be described thus: Inhibition of LPS-induced NF-kappaB production in HEK293 cells. In kind it is functional, cell-based. The note with it: Homo sapiens. A digest of the protocol: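 HEK293 cells cotransfected with TLR4, CD14 and MD2 were stimulated with LPS, and induction of NF-κB was quantified. IC50 is the concentration inhibiting 50% of the response. Run in triplicate with polymyxin B reference and negative and positive controls.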

The test system of the next test is J774.1. Description: Inhibition of LPS-induced nitric oxide production in murine J774.1 cells by automated Griess assay. The settings on record: Mus musculus. Format: functional, cell-based. In outline:
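Murine macrophage J774A.1 cells were stimulated with 100 ng/mL LPS, and NO was read by automated Griess assay. IC50 is the concentration inhibiting 50% of the response. Run in triplicate with polymyxin B reference and negative and positive controls.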
In general terms: Griess reagent forms a coloured azo dye with nitrite.

Test [1] is described as follows: Binding affinity to lipid A moiety of LPS in gram negative bacteria by fluorescent-based displacement assay. In outline: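 LPS binding measured by automated rapid-throughput fluorescence displacement of the probe BODIPY-TR cadaverine from LPS. ED50 is the concentration displacing 50% of LPS-bound probe. Run in triplicate, with polymyxin B as reference and negative and positive controls.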

The test system of test [2] is Blood. The test can be described thus: Inhibition of LPS-induced TNFalpha release in human whole blood. Format: functional, tissue-based. In outline:
(§1)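 Healthy human whole blood, ex vivo, was stimulated with LPS. TNF-α, IL-1β, IL-6, IL-8, IL-10 and IL-12p70 were quantified concurrently by a multiplexed flow-cytometric bead array. IC50 is the concentration inhibiting 50% of the response. Run in triplicate with polymyxin B reference and negative and positive controls.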

For test [3], the system named is Blood. Description: Inhibition of LPS-induced IL6 release in human whole blood. Format: functional, tissue-based. A digest of the protocol:
as §1

The subject of test [4] is Blood. Description: Inhibition of LPS-induced IL8 release in human whole blood. In kind it is functional, tissue-based. A digest of the protocol:
as §1

Test [5] concerns Mus musculus. The test can be described thus: Protection against LPS-induced lethality in galactosamine-sensitized CF1 mouse model of septic shock at 8 mg/kg after 24 hrs. Format: functional, organism-based. On the set-up: dose 8 mg/kg. In outline: (§2)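 Female outbred CF-1 mice, 9–11 weeks old and 22–28 g, were sensitized with D-galactosamine. Cohorts of five received graded compound doses in saline i.p. in one flank, immediately before an i.p. challenge of 200 ng E. coli 0111:B4 LPS (2× LD100) in the other flank. Lethality was scored at 24 h.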

For test [6], the system named is Mus musculus. The test can be described thus: Protection against LPS-induced lethality in galactosamine-sensitized CF1 mouse model of septic shock at >2 mg/kg after 24 hrs. In kind it is functional, organism-based. In outline:
as §2

pIC50: −log10 of the molar value.

As for `CCCCCCCCCCS(=O)(=O)NCCCN(CCCNCCCNCCCCNCCCN)CCCNS(=O)(=O)CCCCCCCCCC`, the values for the pIC50 in the test with HEK293 and in the test on J774.1 were 5.66 and 6.37, respectively. Besides, the ED50 in test [1] is 1.16 µM.
On to `CCCCCCCCCCCCCCCCS(=O)(=O)NCCCN(CCCNCCCCNCCCN)CCCNS(=O)(=O)CCCCCCCCCCCCCCCC`, for which the negative logarithm of the IC50 (pIC50) (usually the negative decadic logarithm of the IC50, by convention in mol/L) is 5.31 with HEK293 and 4.82 with J774.1. In addition, the ED50 in test [1] stood at 26.4 µM.
In the test on HEK293, `CCCCCCCCS(=O)(=O)NCCCNC/C=C/CNCCCN` showed a pIC50 of 4.90. Moreover, the ED50 in test [1] came out at 12.4 µM.
Consider `CCCCCCCCCCCCS(=O)(=O)NCCCNCCCCNCCCN`, for which the figures for the pIC50 with HEK293 and with J774.1 were 6.39 and 5.87, respectively. Besides, the ED50 in test [1] worked out at 2.69 µM.
For `CCCCCCCCCCCCCCCCS(=O)(=O)NCCCNCCCCNCCCN`, the pIC50 was 6.55 in the test with HEK293; 6.35 with J774.1; 4.66 with Blood [2]; 5.09 in the test with Blood [3]; 4.82 in the test on Blood [4]. Further, in the test with Mus musculus [5], the Activity entry was “Dose-dependent effect”. The compound further came in with an ED50 in test [1] of 3.87 µM.
As for `CCCCCCCCCCCCS(=O)(=O)NCCCNCCCNCCCCNCCCN`, the pIC50 in the test on HEK293 is 6.72; in the test on J774.1, 6.41; in the test with Blood [2] it was 4.52; in the test on Blood [3], 4.92; in the test with Blood [4], 4.82. The same compound came in with an ED50 in test [1] of 2.92 µM.
As to `CCCCCCCC(=O)NCCCN(CCCNCCCNCCCCNCCCN)CCCNC(=O)CCCCCCC`, the pIC50 is 5.50 with HEK293 and 5.61 in the test with J774.1. This compound also registered an ED50 in test [1] of 1.32 µM.
`CCCCCCCCCCS(=O)(=O)NCCCNCCCCNCCCN`: the pIC50 is 6.30 in the test with HEK293 and 5.35 in the test with J774.1. In test [1], the ED50 was 3.7 µM.
For `CCCCCCCCS(=O)(=O)NCCCNCCCNCCCCNCCCN`, the negative-log IC50 (pIC50) in the test on HEK293 was 6.09; with J774.1, 5.19. The ED50 in test [1] worked out at 2.84 µM.
As to `CCCCCCCCCCCCS(=O)(=O)NCCCN(CCCNCCCCNCCCN)CCCNS(=O)(=O)CCCCCCCCCCCC`, the values for the pIC50 in the test with HEK293 and with J774.1 were 4.88 and 5.64, respectively. The compound further registered an ED50 in test [1] of 3.98 µM.
As to `CCCCCCCCS(=O)(=O)NCCCNCCCCNCCCN`, the pIC50 in the test with HEK293 was 4.48; in the test on J774.1, 5.84. The compound also yielded an ED50 in test [1] of 6.64 µM.
As for `CCCCCCCCCCCCCCCCS(=O)(=O)NCCCOCCCCOCCCN`, the negative-log IC50 (pIC50) with HEK293 is 4.65; in the test with J774.1, 4.51. The same compound came in with an ED50 in test [1] of over 5000 µM.
Take `CCCCCCCCCCS(=O)(=O)NCCCNCCCNCCCCNCCCN`: the pIC50 is 6.56 with HEK293; 5.96 with J774.1; 4.48 in the test with Blood [2]; 4.53 with Blood [3]; 4.65 in the test with Blood [4]. This compound showed an ED50 in test [1] of 2.89 µM.
Turning to `CCCCCCCCCCS(=O)(=O)NCCCNCCCNCCCCNCCCNCCCNS(=O)(=O)CCCCCCCCCC`, the values for the pIC50 in the test with HEK293 and in the test on J774.1 were 5.38 and 6.16, respectively. The ED50 in test [1] came out at 13.5 µM.
In turn, `CCCCCCCCS(=O)(=O)NCCCNCCCNCCCN` gave a pIC50 with HEK293 of 5.25. For the same compound, the ED50 in test [1] worked out at 6.7 µM.
Compound `CCCCCCCCCCCCCCCCS(=O)(=O)NCCN(CCN)CCN` gave a negative logarithm of the IC50 (pIC50) with HEK293 of 6.42. Also, the ED50 in test [1] was 3.54 µM.
On to `CCCCCCCCCCCCCCCCS(=O)(=O)N(CCCN)CCCCNCCCN`, for which the pIC50 was 5.57 in the test with HEK293 and 4.86 with J774.1. This compound displayed an ED50 in test [1] of 45.6 µM.
On to `CCCCCCCCCCCCCCCCS(=O)(=O)NCCCNCCCNCCCCNCCCNCCCNS(=O)(=O)CCCCCCCCCCCCCCCC`, for which the pIC50 in the test with HEK293 is 4.93; in the test with J774.1, 5.20. The ED50 in test [1] was determined as 133 µM.
On to `CCCCCCCCCCCCCCCCCCS(=O)(=O)NCCCNCCCNCCCCNCCCN`, for which the pIC50 is 5.97 in the test with HEK293 and 6.64 in the test with J774.1. The compound further had an ED50 in test [1] of 4.45 µM.
For the compound `CCCCCCCCCCCCCCCCCCS(=O)(=O)NCCCN(CCCNCCCCNCCCN)CCCNS(=O)(=O)CCCCCCCCCCCCCCCCCC`, the pIC50 in the test with HEK293 is 4.19. This compound also returned an ED50 in test [1] of 28.3 µM.
On to `CCCCCCCCS(=O)(=O)NCCCN(CCCNCCCCNCCCN)CCCNS(=O)(=O)CCCCCCCC`, for which the negative logarithm of the IC50 (pIC50) in the test with HEK293 is 6.17; in the test on J774.1, 5.74. In test [1], this compound gave an ED50 of 2.17 µM.
In turn, `CCCCCCCCCCCCS(=O)(=O)NCCCNC/C=C/CNCCCN` gave a pIC50 in the test with HEK293 of 6.28. This compound also showed an ED50 in test [1] of 3.83 µM.
In the test on HEK293, `CCCCCCCCCCCCS(=O)(=O)NCCCNCCCNCCCN` had a negative logarithm of the IC50 (pIC50) of 6.44. This compound returned an ED50 in test [1] of 4.27 µM.
Consider `CCCCCCCCCCCCCCCCCCS(=O)(=O)NCCCNCCCCNCCCN`, for which the pIC50 with HEK293 was 6.44; in the test with J774.1, 6.32; in the test on Blood [2], 4.74; in the test with Blood [3], 5.06; in the test on Blood [4], 4.81. The compound further had an ED50 in test [1] of 6.01 µM.
As to `CCCCCCCC(=O)NCCCN(CCCNCCCCNCCCN)CCCNC(=O)CCCCCCC`, the pIC50 was 5.01 in the test with HEK293 and 5.04 with J774.1. In test [1], this compound yielded an ED50 of 1 µM.
For `CCCCCCCCCCCCS(=O)(=O)NCCCNCCCNCCCCNCCCNCCCNS(=O)(=O)CCCCCCCCCCCC`, in that order: 4.99, 5.30 and 55.2 µM.
As to `CCCCCCCCCCS(=O)(=O)NCCCN(CCCNCCCCNCCCN)CCCNS(=O)(=O)CCCCCCCCCC`, the pIC50 in the test with HEK293 is 5.29; with J774.1 it was 5.96. Besides, in test [1], the ED50 was determined as 2.4 µM.
Consider `CCCCCCCCCCCCCCCCS(=O)(=O)NCCCN(CCCN)CCCN`, for which, in the test on HEK293, the negative logarithm of the IC50 (pIC50) is 5.04. The compound further showed an ED50 in test [1] of 12.3 µM.
`CCCCCCCCCCCCS(=O)(=O)NCCNCCCNCCN` showed a pIC50 with HEK293 of 6.16. The same compound returned an ED50 in test [1] of 4.77 µM.
With `CCCCCCCCCCCCCCCCCCS(=O)(=O)NCCCNCCCNCCCCNCCCNCCCNS(=O)(=O)CCCCCCCCCCCCCCCCCC`, the pIC50 is 5.19 with HEK293 and 5.37 in the test with J774.1. The ED50 in test [1] came out at 5000 µM.
For the compound `CCCCCCCCS(=O)(=O)NCCNCCCNCCN`, the pIC50 with HEK293 is 4.86. In test [1], this compound displayed an ED50 of 10.6 µM.
For `CCCCCCCCCCCCS(=O)(=O)NCCCN(CCCNCCCNCCCCNCCCN)CCCNS(=O)(=O)CCCCCCCCCCCC`, the values for the pIC50 with HEK293 and in the test on J774.1 were 4.79 and 6.29, respectively. In test [1], this compound displayed an ED50 of 6.82 µM.
As to `CCCCCCCCCCCCCCCCS(=O)(=O)NCCCNCCCNCCCCNCCCN`, the negative-log IC50 (pIC50) was 6.70 in the test with HEK293; 6.92 with J774.1; 4.85 in the test with Blood [2]; 5.23 in the test on Blood [3]; 4.82 with Blood [4]; 5.38 in test [1]. Also, the Activity entry in the test with Mus musculus [5] was “Dose-dependent effect”. For the same compound, in test [1], the ED50 is 4.71 µM.
Turning to `CCCCCCCCS(=O)(=O)NCCCN(CCCNCCCNCCCCNCCCN)CCCNS(=O)(=O)CCCCCCCC`, the pIC50 with HEK293 was 6.52; in the test on J774.1, 6.49; with Blood [2], 4.96; with Blood [3] it was 5.11; with Blood [4], 4.90. In addition, in the test with Mus musculus [6], the Activity result was “Toxic”. Further, in test [1], the ED50 was 2.62 µM.
As to `CCCCCCCCCCCCCCCCS(=O)(=O)NCCCN(CCCNCCCNCCCCNCCCN)CCCNS(=O)(=O)CCCCCCCCCCCCCCCC`, the pIC50 with HEK293 is 5.57; in the test with J774.1, 5.28. The same compound showed an ED50 in test [1] of 9.31 µM.
As to `CCCCCCCCS(=O)(=O)NCCCNCCCNCCCCNCCCNCCCNS(=O)(=O)CCCCCCCC`, the pIC50 in the test on HEK293 was 6.22; in the test with J774.1 it was 6.24. In test [1], this compound returned an ED50 of 2.6 µM.
